In ChEMBL document CHEMBL4354800, “Amphiphilic nebramine-based hybrids Rescue legacy antibiotics from intrinsic resistance in multidrug-resistant Gram-negative bacilli” (Eur J Med Chem, 2019):

Legend:
Pseudomonas aeruginosa [1] = assay: Synergistic antibacterial activity against MDR/XDR Pseudomonas aeruginosa isolate PA264-104354 harboring GyrA T83I mutant assessed as fractional inhibitory concentration index in presence of moxifloxacin incubated for 18 hrs by broth microdilution method; format: functional
Summary of the method: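 Checkerboard synergy assay. Antibiotic and adjuvant in twofold dilutions in Mueller-Hinton broth. Inoculum 5 × 10^5 CFU/mL from a 0.5 McFarland suspension, 18 h at 37 °C, MIC read by turbidity and confirmed at 590 nm. FIC = MIC in combination / MIC alone for each agent, FICI = sum. Interpreted as ≤0.5 synergy, 0.5–4 no interaction, >4 antagonism.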

Pseudomonas aeruginosa [2] = assay: Potentiation of minocycline-induced antimicrobial activity against MDR/XDR Pseudomonas aeruginosa isolate 101885 harboring GyrA Thr83Ile mutant assessed as minocycline MIC80 incubated for 18 hrs by broth microdilution method (reference value: 32 microg/ml); format: functional; conditions: isolate 101885, 18 h
Pseudomonas aeruginosa [3] = assay: Potentiation of minocycline-induced antibacterial activity against MDR/XDR Pseudomonas aeruginosa isolate 101885 harboring GyrA T83I mutant assessed as fold reduction in minocycline MIC at 7.5 uM incubated for 18 hrs by broth microdilution method; format: functional
Pseudomonas aeruginosa [4] = assay: Potentiation of moxifloxacin-induced antibacterial activity against MDR/XDR Pseudomonas aeruginosa isolate PA260-97103 harboring GyrA T83I mutant assessed as fold reduction in moxifloxacin MIC at 7.5 uM incubated for 18 hrs by broth microdilution method; format: functional
Summary of the method: (§1)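 CLSI broth microdilution. Overnight cultures were set to 0.5 McFarland in saline, diluted 1:50 in Mueller-Hinton broth to a final 5 × 10^5 CFU/mL, and incubated 18 h at 37 °C against 2-fold antibiotic dilutions. A fixed adjuvant level was present throughout. MIC = lowest concentration with no visible turbidity, confirmed at 590 nm. Potentiation = fold drop in antibiotic MIC versus antibiotic alone.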

Pseudomonas aeruginosa [5] = assay: Potentiation of minocycline-induced antimicrobial activity against MDR/XDR Pseudomonas aeruginosa isolate PA259-96918 harboring GyrA Thr83Ile mutant assessed as minocycline MIC50 incubated for 18 hrs by broth microdilution method (reference value: 16 microg/ml); format: functional; conditions: isolate PA259-96918, 18 h
Acinetobacter baumannii [6] = assay: Synergistic antibacterial activity against multidrug-resistant Acinetobacter baumannii AB030 assessed as fractional inhibitory concentration index in presence of rifampicin incubated for 18 hrs by broth dilution method; format: functional
Pseudomonas aeruginosa [7] = assay: Potentiation of minocycline-induced antibacterial activity against MDR/XDR Pseudomonas aeruginosa isolate 100036 harboring GyrA T83I mutant assessed as fold reduction in minocycline MIC at 7.5 uM incubated for 18 hrs by broth microdilution method; format: functional
Pseudomonas aeruginosa [8] = assay: Potentiation of minocycline-induced antimicrobial activity against MDR/XDR Pseudomonas aeruginosa isolate 101885 harboring GyrA Thr83Ile mutant assessed as minocycline MIC50 incubated for 18 hrs by broth microdilution method (reference value: 16 microg/ml); format: functional; conditions: isolate 101885, 18 h
Pseudomonas aeruginosa [9] = assay: Potentiation of minocycline-induced antibacterial activity against wild type Pseudomonas aeruginosa PAO1 assessed as fold reduction in minocycline MIC at 7.5 uM incubated for 18 hrs by broth microdilution method; format: functional
Summary of the method: (§2)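 Antibiotic MIC determined by CLSI broth microdilution (MHB, 5 × 10^5 CFU/mL, 18 h, 37 °C), once alone and once with a fixed concentration of the adjuvant. Potentiation is the ratio of the antibiotic MIC alone to its MIC in the presence of the adjuvant.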

Acinetobacter baumannii [10] = assay: Antimicrobial activity against multidrug-resistant Acinetobacter baumannii 110193 incubated for 18 hrs by broth dilution method; format: functional; conditions: Acinetobacter baumannii, 110193, 18 h
Summary of the method: (§3)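 Broth microdilution per CLSI: overnight cultures set to 0.5 McFarland in saline, diluted 1:50 in Mueller-Hinton broth to a final 5 × 10^5 CFU/mL, added to 2-fold serial dilutions, incubated 18 h at 37 °C; MIC is the lowest concentration without visible turbidity, confirmed at 590 nm.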

Escherichia coli [11] = assay: Potentiation of rifampicin-induced antibacterial activity against Escherichia coli 94474 assessed as fold reduction in rifampicin MIC at 4.1 uM incubated for 18 hrs by broth dilution method; format: functional; summary of the method: as §1
Klebsiella pneumoniae [12] = assay: Synergistic antibacterial activity against Klebsiella pneumoniae 113250 assessed as fractional inhibitory concentration index in presence of rifampicin incubated for 18 hrs by broth dilution method; format: functional
Summary of the method: (§4)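 Checkerboard titration of the adjuvant against the antibiotic, run under the CLSI microdilution conditions (MHB, 5 × 10^5 CFU/mL, 18 h, 37 °C). Each agent's FIC is its MIC in combination divided by its MIC alone; FICI is the sum of the two FICs. FICI ≤0.5 was read as synergy, >0.5–4.0 as no interaction, and >4.0 as antagonism.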

Escherichia coli [13] = assay: Synergistic antibacterial activity against Escherichia coli 107115 assessed as fractional inhibitory concentration index in presence of rifampicin incubated for 18 hrs by broth dilution method; format: functional; summary of the method: as §4
Escherichia coli [14] = assay: Synergistic antibacterial activity against Escherichia coli ATCC 25922 assessed as fractional inhibitory concentration index in presence of rifampicin incubated for 18 hrs by broth dilution method; format: functional; summary of the method: as §4
Klebsiella pneumoniae [15] = assay: Potentiation of minocycline-induced antibacterial activity against Klebsiella pneumoniae 116381 assessed as fold reduction in minocycline MIC at 4.1 uM incubated for 18 hrs by broth dilution method; format: functional; summary of the method: as §2
Pseudomonas aeruginosa [16] = assay: Antimicrobial activity against XDR Pseudomonas aeruginosa isolate PA264 infected in Galleria mellonella larvae assessed as increase in survival rate co-administered with rifampicin at 2 hrs post-inoculation measured every 6 hrs for upto 24 hrs; format: functional, organism-based
Summary of the method: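 G. mellonella larvae each received an injection of about 5 CFU of PA264 (culture adjusted to 0.5 McFarland, then diluted in PBS to 5 × 10^2 CFU/mL) and were held 2 h at 37 °C. A single injection followed: rifampicin plus adjuvant at 25+25, 50+50 or 75+75 mg/kg, or PBS. Larvae were kept at 37 °C and scored every 6 h up to 24 h; no response to touch counted as dead. Total n=30 per group; Kaplan-Meier analysis.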

Escherichia coli [17] = assay: Synergistic antibacterial activity against Escherichia coli 94474 assessed as fractional inhibitory concentration index in presence of minocycline incubated for 18 hrs by broth dilution method; format: functional; summary of the method: as §4
Escherichia coli [18] = assay: Antimicrobial activity against Escherichia coli 107115 incubated for 18 hrs by broth dilution method; format: functional; conditions: Escherichia coli, 107115, 18 h; summary of the method: as §3
Pseudomonas aeruginosa [19] = assay: Potentiation of moxifloxacin-induced antibacterial activity against MDR/XDR Pseudomonas aeruginosa isolate PA260-97103 harboring GyrA T83I mutant assessed as fold reduction in moxifloxacin MIC at 9 uM incubated for 18 hrs by broth microdilution method; format: functional; summary of the method: as §1
Pseudomonas aeruginosa [20] = assay: Potentiation of minocycline-induced antibacterial activity against MDR/XDR Pseudomonas aeruginosa isolate 101243 devoid of GyrA T83I mutant assessed as fold reduction in minocycline MIC at 9 uM incubated for 18 hrs by broth microdilution method; format: functional

For COc1c(N2C[C@@H]3CCCN(CCCCCCCCCCCCO[C@@H]4[C@@H](O)[C@H](N)C[C@H](N)[C@H]4O[C@H]4O[C@H](CN)[C@@H](O)C[C@H]4N)[C@@H]3C2)c(F)cc2c(=O)c(C(=O)O)cn(C3CC3)c12.Cl.Cl.Cl.Cl.Cl, the “fractional inhibitory concentration index (FICI)” value (Pseudomonas aeruginosa [1]) was 0.09, the MIC80 (Pseudomonas aeruginosa [2]) was 1 µg/mL and the “fold change (FC)” value (Pseudomonas aeruginosa [3]) was 16. The “fold change (FC)” value (Pseudomonas aeruginosa [4]) was 64, the MIC50 (Pseudomonas aeruginosa [5]) was 0.5 µg/mL and the “fractional inhibitory concentration index (FICI)” value (Acinetobacter baumannii [6]) was 0.031 - 0.281. The “fold change (FC)” value (Pseudomonas aeruginosa [7]) was 32, the MIC50 (Pseudomonas aeruginosa [8]) was 0.5 µg/mL and the “fold change (FC)” value (Pseudomonas aeruginosa [9]) was 8. For the same compound, the MIC (Acinetobacter baumannii [10]) was over 256 µg/mL.
Cl.Cl.Cl.Cl.Cl.NC[C@H]1O[C@H](O[C@H]2[C@H](OCCCCCCCCCCCCN3CCN(c4cc5c(cc4F)c(=O)c(C(=O)O)cn5C4CC4)CC3)[C@@H](O)[C@H](N)C[C@@H]2N)[C@H](N)C[C@@H]1O was tested, and the “fold change (FC)” value (Escherichia coli [11]) was 256, the “fractional inhibitory concentration index (FICI)” value (Klebsiella pneumoniae [12]) was 0.039 and the “fractional inhibitory concentration index (FICI)” value (Escherichia coli [13]) was 0.015 - 0.02. The “fractional inhibitory concentration index (FICI)” value (Escherichia coli [14]) was 0.133, the “fold change (FC)” value (Klebsiella pneumoniae [15]) was 16 and the Activity (Pseudomonas aeruginosa [16]) was “Dose-dependent effect”. The “fractional inhibitory concentration index (FICI)” value (Escherichia coli [17]) was 0.063 - 0.078 and the MIC (Escherichia coli [18]) was 32 µg/mL.
Cl.Cl.Cl.Cl.Cl.Cl.NC[C@H]1O[C@H](O[C@H]2[C@H](OCCCCCCCCCCN3CCN(Cc4cccc5ccccc45)CC3)[C@@H](O)[C@H](N)C[C@@H]2N)[C@H](N)C[C@@H]1O was tested, and the “fold change (FC)” value (Pseudomonas aeruginosa [19]) was 128 and the “fold change (FC)” value (Pseudomonas aeruginosa [20]) was 8.
